Experimental data: ChEMBL document CHEMBL1158527, “Identification of novel allosteric nonpeptidergic inhibitors of the human cytomegalovirus-encoded chemokine receptor US28” (Bioorg Med Chem, 2010)

Assays:
[1] = Displacement of [125I]CCL5 from HCMV US28 receptor; design: species or system Human betaherpesvirus 5
How it was run: (§1)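 Allosteric inhibition of chemokine binding to US28 was measured by ¹²⁵I-CCL5 radioligand binding. IC50 values (mean and interval) came from competition curves. Single-point data give percent inhibition of CCL5 binding at 10 µM compound. All runs were in triplicate and repeated at least three times.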

[2] = Activity at HCMV US28 receptor assessed as receptor-mediated inositol phosphate response; design: species or system Human betaherpesvirus 5
How it was run: (§2)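 Compounds were tested against ligand-independent (constitutive) US28-driven inositol phosphate production, measured as InsP accumulation. EC50 values (mean and interval) came from dose–response curves. Single-point data give percent inhibition of constitutive signaling at 10 µM compound. All runs were in triplicate and repeated at least three times.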

Human betaherpesvirus 5 [3] = assay: Activity at HCMV US28 receptor assessed as receptor-mediated inositol phosphate response at 10 uM; how it was run: as §2
Human betaherpesvirus 5 [4] = assay: Displacement of [125I]CCL5 from HCMV US28 receptor at 10 uM; how it was run: as §1

NCC(OC(c1ccccc1)c1ccc(Cl)cc1Cl)c1ccccc1 (configuration not stated)
IC50 [1]: 9.2 µM
EC50 [2]: 10.2 µM

CC(Cc1ccccc1)NCCC1c2ccccc2-c2ccccc21 (configuration not stated)
IC50 [1]: 5.2 µM
EC50 [2]: 10.9 µM

CSc1ccc2c(c1)C(OCCN1CCC(O)(c3ccc(Cl)cc3)CC1)Cc1ccccc1S2 (configuration not stated)
IC50 [1]: 12.4 µM
EC50 [2]: 7.1 µM

Clc1ccc(CC2Cc3ccccc3C2NCc2ccccc2)c(Cl)c1 (configuration not stated)
IC50 [1]: > 100 µM
EC50 [2]: > 100 µM

CN1CCN(C2=Nc3cc(Cl)ccc3Oc3ccccc32)CC1
Activity (Human betaherpesvirus 5 [3]): 22%
Activity (Human betaherpesvirus 5 [4]): 19%

COc1ccc(CC2Cc3ccccc3C2N)c(OC)c1 (configuration not stated)
IC50 [1]: > 100 µM
EC50 [2]: > 100 µM

OC1(c2ccc(Cl)cc2)CCN(CCOC(c2ccccc2)c2ccc(F)cc2)CC1 (configuration not stated)
IC50 [1]: 2.3 µM
EC50 [2]: 4.6 µM

N#CC(CCCN1CCC(O)(c2ccc(Cl)cc2)CC1)(c1ccccc1)c1ccccc1 [BERLEX COMPOUND]
IC50 [1]: 4.9 µM
EC50 [2]: 6.3 µM

N/C(CCN1C2CCC1CC(OC1c3ccccc3CCc3ccccc31)C2)=N\O (configuration not stated)
Activity (Human betaherpesvirus 5 [3]): 0%
Activity (Human betaherpesvirus 5 [4]): 0%

CC(C)(C)c1ccc(C(OC(CN)c2ccccc2)c2ccccc2)cc1 (configuration not stated)
IC50 [1]: 8.2 µM
EC50 [2]: 8.4 µM

CCCCCCCCN1C2CCC1CC(OC1c3ccccc3CCc3ccccc31)C2 (configuration not stated)
IC50 [1]: 5.6 µM
EC50 [2]: 4.9 µM

OC1(c2ccc(Cl)cc2)CCN(CCCN(Cc2ccccc2)c2ccccc2)CC1
IC50 [1]: 4.1 µM
EC50 [2]: 3 µM

COc1ccc(CC2Cc3ccccc3C2N)cc1 (configuration not stated)
IC50 [1]: > 100 µM
EC50 [2]: > 100 µM

C1=Cc2ccccc2C(OC2CC3CCC(C2)N3C2CCCCC2)c2ccccc21 (configuration not stated)
IC50 [1]: 8.3 µM
EC50 [2]: 5.8 µM

NC(CCc1ccc(Cl)c(Cl)c1)c1ccc(Cl)c(Cl)c1 (configuration not stated)
IC50 [1]: 7.5 µM
EC50 [2]: 11.7 µM

CC(Cc1ccc(Cl)cc1)NCCC1=C2C=CC=CC2Sc2ccccc21 (configuration not stated)
IC50 [1]: 2.6 µM
Activity (Human betaherpesvirus 5 [3]): 21%

CN1CCN(C2=Nc3cc(Cl)ccc3Nc3ccccc32)CC1
Activity (Human betaherpesvirus 5 [3]): 11%
Activity (Human betaherpesvirus 5 [4]): 47%

CCc1ccccc1C1(OCCN(C)Cc2cccc(C)c2)CCCCC1C (configuration not stated)
IC50 [1]: 12.9 µM
Activity (Human betaherpesvirus 5 [3]): 10%

CN1CCN(C2=Nc3ccccc3Oc3ccc(Cl)cc32)CC1
Activity (Human betaherpesvirus 5 [3]): 0%
Activity (Human betaherpesvirus 5 [4]): 13%

Clc1ccc(CC2Cc3ccccc3C2N2CCN(c3ccccc3)CC2)c(Cl)c1 (configuration not stated)
IC50 [1]: > 100 µM
EC50 [2]: > 100 µM

N=C(N)NCCN1C2CCC1CC(OC1c3ccccc3CCc3ccccc31)C2 (configuration not stated)
Activity (Human betaherpesvirus 5 [3]): 0%
Activity (Human betaherpesvirus 5 [4]): 34%

CC(Cc1cccc(C(F)(F)F)c1)NCC=C(c1ccc(F)cc1)c1ccc(F)cc1 (configuration not stated)
Activity (Human betaherpesvirus 5 [3]): 38%
Activity (Human betaherpesvirus 5 [4]): 39%

OC1(c2ccc(Cl)cc2)CCN(CCCN(Cc2ccc(Cl)cc2)c2ccccc2)CC1
IC50 [1]: 5.7 µM
EC50 [2]: 5.5 µM

CC(Cc1ccccc1)NCC=C1c2ccccc2-c2ccccc21 (configuration not stated)
IC50 [1]: 7 µM
Activity (Human betaherpesvirus 5 [3]): 42%

NC1c2ccccc2CCCC1Cc1ccc(Cl)cc1Cl (configuration not stated)
IC50 [1]: 11.8 µM
Activity (Human betaherpesvirus 5 [3]): 26%

OC1(c2ccc(Cl)cc2)CCN(C2c3ccccc3CC2Cc2ccc(Cl)cc2Cl)CC1 (configuration not stated)
IC50 [1]: 11 µM
EC50 [2]: 6 µM

OC1(c2ccc(Cl)cc2)CCN(CCOC(c2ccccc2)c2ccccc2)CC1
IC50 [1]: 2.1 µM
EC50 [2]: 3.5 µM

Clc1cccc(/C=C(\c2ccccc2)N2CCN(CCCCc3ccccc3)CC2)c1
Activity (Human betaherpesvirus 5 [3]): 18%
Activity (Human betaherpesvirus 5 [4]): 47%

c1ccc(CN2C3CCC2CC(OC2c4ccccc4CCc4ccccc42)C3)cc1 (configuration not stated)
IC50 [1]: 10.5 µM
EC50 [2]: 8.8 µM

OCCN1CCN(CCCN2Cc3ccccc3CCc3ccccc32)CC1
IC50 [1]: 1.6 µM

CN1CCN(CCC(=O)N2Cc3ccccc3CCc3ccccc32)CC1
IC50 [1]: > 100 µM
Activity (Human betaherpesvirus 5 [3]): 0%

Clc1ccc(C2=CCN(C3c4ccccc4CC3Cc3ccc(Cl)cc3Cl)CC2)cc1 (configuration not stated)
IC50 [1]: > 100 µM
EC50 [2]: > 100 µM

OCCCCN1CCN(/C(=C/c2cccc(Cl)c2)c2ccccc2)CC1
Activity (Human betaherpesvirus 5 [3]): 0%
Activity (Human betaherpesvirus 5 [4]): 13%

CN1[C@@H]2CC[C@H]1C[C@@H](OC1c3ccccc3CCc3ccccc31)C2
Activity (Human betaherpesvirus 5 [3]): 0%
Activity (Human betaherpesvirus 5 [4]): 15%
